# pPAFAH FP inh: inhibitors of human plasma PAF acetylhydrolase (pPAFAH). Q13093. recombinant pPAFAH, FP-rhodamine probe fluorescence polarization. inhibition, % at 3.39 µM. actives 1.5% (n = 330,000). AID 463082;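 active = inhibition above the mean inhibition across the screen plus 3 SD, cut at about 25% in these data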;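 also: inhibitors block binding of the rhodamine activity-based probe so polarization drops; 0% = enzyme with DMSO and 100% = wells lacking pPAFAH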
# PAFAH1B2 FP inh: inhibitors of human PAFAH1B2 | P68402 | recombinant PAFAH1B2, FP-rhodamine activity probe, fluorescence polarization | inhibition, % at 3.39 µM | actives 1.2% (n = 340,000);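 active = inhibition above the mean of all tested compounds plus 3 SD, cut at about 24% in these data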;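 also: 0% = enzyme with DMSO and 100% = wells lacking PAFAH1B2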
# PAFAH1B3 inh: inhibitors of human PAFAH1B3 | Q15102 | recombinant PAFAH1B3, FP-rhodamine probe, fluorescence polarization | inhibition, % at 3.39 µM | actives 0.28% (n = 340,000) | AID 492972;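 active = inhibition above the screen-wide average of all tested compounds plus 3 SD, cut at about 25% in these data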;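 also: 0% = enzyme with DMSO only and 100% = wells lacking PAFAH1B3 protein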
# Apaf-1 inh: inhibitors of human Apaf-1 apoptosome | O14727 | reconstituted apoptosome caspase-3 activity, DEVD-Rh110 fluorescence | inhibition, % at 20 µM | actives 0.71% (n = 330,000) | AID 489030; active = inhibition of at least 40% at 20 µM;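 also: plate controls were DMSO wells for no effect and DEVD-CHO caspase inhibitor wells for full effect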
# Target sequence (O14727 whole entry, looked up): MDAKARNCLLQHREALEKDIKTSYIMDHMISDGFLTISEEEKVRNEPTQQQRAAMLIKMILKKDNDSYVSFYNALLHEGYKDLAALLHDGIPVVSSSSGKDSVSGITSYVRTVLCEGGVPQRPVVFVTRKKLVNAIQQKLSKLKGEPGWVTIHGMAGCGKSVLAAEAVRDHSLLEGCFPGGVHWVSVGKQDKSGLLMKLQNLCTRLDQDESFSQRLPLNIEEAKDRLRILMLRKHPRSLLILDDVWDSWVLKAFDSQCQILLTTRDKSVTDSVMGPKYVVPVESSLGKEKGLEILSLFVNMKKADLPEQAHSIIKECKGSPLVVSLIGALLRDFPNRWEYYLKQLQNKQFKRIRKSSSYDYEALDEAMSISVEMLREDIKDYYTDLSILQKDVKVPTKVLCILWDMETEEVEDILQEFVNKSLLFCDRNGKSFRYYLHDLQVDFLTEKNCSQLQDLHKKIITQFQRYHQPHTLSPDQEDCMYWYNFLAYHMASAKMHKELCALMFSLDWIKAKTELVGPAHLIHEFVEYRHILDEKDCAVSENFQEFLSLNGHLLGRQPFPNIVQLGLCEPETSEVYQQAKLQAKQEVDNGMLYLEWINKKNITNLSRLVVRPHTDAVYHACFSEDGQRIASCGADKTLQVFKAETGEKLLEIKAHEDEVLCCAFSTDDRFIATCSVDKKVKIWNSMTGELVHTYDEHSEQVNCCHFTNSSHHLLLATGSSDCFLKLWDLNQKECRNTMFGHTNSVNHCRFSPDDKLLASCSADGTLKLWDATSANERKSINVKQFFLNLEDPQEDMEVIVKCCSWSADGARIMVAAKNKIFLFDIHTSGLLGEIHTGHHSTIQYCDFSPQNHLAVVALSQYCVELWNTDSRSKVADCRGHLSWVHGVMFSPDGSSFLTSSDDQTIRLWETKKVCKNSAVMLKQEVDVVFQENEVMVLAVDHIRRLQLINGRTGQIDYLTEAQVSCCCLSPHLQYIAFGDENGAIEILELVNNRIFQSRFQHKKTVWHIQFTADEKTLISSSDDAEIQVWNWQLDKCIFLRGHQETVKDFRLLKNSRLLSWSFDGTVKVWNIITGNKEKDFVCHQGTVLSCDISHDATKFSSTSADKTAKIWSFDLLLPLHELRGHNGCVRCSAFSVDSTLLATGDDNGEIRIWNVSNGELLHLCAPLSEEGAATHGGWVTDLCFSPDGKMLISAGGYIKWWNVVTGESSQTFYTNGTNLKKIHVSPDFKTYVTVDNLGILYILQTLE
#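 Assay system – apoptosome proteins · Medium – Hepes buffer, pH 7.5 · Also added – cytochrome c with DEVD-Rh110 · Timing – 30 min compound preincubation, 50 min activation, room temperature · Detection – Rh110 fluorescence, excitation 480 nm, emission 540 nm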
# PAFAH2 FP inh: PAFAH2 (human) inhibition. AID 492956. actives 0.99% (n = 340,000). recombinant PAFAH2, FP-rhodamine activity probe, fluorescence polarization. Q99487. inhibition, % at 3.39 µM;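 active = inhibition above the mean over all tested compounds plus 3 SD, cut at about 30% in these data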;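 also: inhibitors block probe labeling of enzyme so polarization drops; 0% = enzyme with DMSO and 100% = wells lacking PAFAH2 protein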
# Starred values were filed as active, the others as inactive; . = no result shown. Hits are enriched below; roughly 3.1% of the tested compounds scored in any of these assays.
SMILES,pPAFAH FP inh,PAFAH1B2 FP inh,PAFAH1B3 inh,Apaf-1 inh,PAFAH2 FP inh
C=CCn1c(SCc2ccccc2F)nc2cc(C(=O)O)ccc2c1=O,9,10,10,11,13
C[C@]12c3[nH]c4ccc(Cl)cc4c3CCN1C(=O)[C@@H](CC(=O)NCCC1=CCCCC1)C[C@@H]2C(=O)N1CCOCC1,7,12,10,19,-4
Cc1ccc(CNn2cnnc2SCc2ccc(F)cc2)cc1,4,28*,8,13,4
CSCC[C@H](N)C(=O)NCC1CCC(C(=O)Nc2ccc3c(c2)OCO3)CC1 (some centres not stated),5,0,6,-5,3
C=CCNC(=O)CSc1ccc(Cl)cc1,3,29*,0,-2,-7
CC1=NN(c2ccccc2)C(=O)/C1=C/c1cc2cc(C)ccc2nc1N1CCCCC1,13,.,.,94*,.
Cc1ccc(SCC2(O)CCN(C(=O)c3ccc(Cl)cc3)CC2)cc1,28*,6,-2,17,-2
O=[N+]([O-])c1ccc2nc(NN=Cc3ccc(O)cc3)sc2c1,.,2,7,.,-13
COC(=O)C(Cc1c[nH]c2ccccc12)NC(=O)c1cccc(S(=O)(=O)N2CCCCC2)c1 (configuration not stated),-1,9,7,8,3
CC(C)c1ccc2[nH]c3c(c2c1)[C@@H]1CCN2C(=O)CCC[C@H](C3)[C@H]12,18,-3,8,15,-19
CC1CCC(NC(=O)c2cccc(S(=O)(=O)N3CCN(c4ccc(F)cc4)CC3)c2)CC1 (configuration not stated),-1,7,5,-4,-2
Cc1nn(-c2ccc(C(=O)N3CCN(S(=O)(=O)c4ccccc4C(F)(F)F)CC3)cc2)c(C)c1Cl,0,-1,3,10,8
Cc1[nH]c2ccccc2c1/C=N/NC(=O)c1cc(-c2ccccc2)n[nH]1,25*,.,.,10,.
Cc1ccc(S(=O)(=O)Oc2cccc([N+](=O)[O-])c2)cc1,.,25*,-2,.,1
CC(C)(C)c1ccc(OCC(=O)N2CCN(c3ncccn3)CC2)cc1,26*,3,-4,10,16
COc1ccc2nc(Nc3sc4c(c3C(N)=O)CCCC4)sc2c1,26*,10,19,17,0
O=C(Nc1ccc(Cl)c(Cl)c1)N1CCCCCC1,-5,4,19,3,0
CCOc1ccc(S(=O)(=O)N2CCC(C(=O)OC(C)C(=O)N3CCOCC3)CC2)cc1 (configuration not stated),1,5,9,5,0
C=CCn1c(SCC#N)nc2ccccc2c1=O,-1,2,8,7,-10
CC(Sc1nn(-c2ccc(F)cc2)c(=S)s1)C(=O)c1c(N)n(C)c(=O)n(C)c1=O (configuration not stated),30*,3,1,23,7
Cc1ccc(CNC(=O)CCOc2ccc(C(C)(C)C)cc2)cc1,9,30*,0,1,-3
CC(=O)c1sc(NC(=O)c2oc3ccc(F)cc3c2C)nc1C,2,-3,4,-17,5
O=C(COC(=O)CC1CC2CCC1C2)Nc1ccccc1Cl (configuration not stated),28*,0,6,15,45*
CC(C#N)N1CCN(S(=O)(=O)c2ccc3c(c2)CCC3)CC1 (configuration not stated),3,0,8,5,-3
COc1ccccc1NC1=NCC(=O)N1Cc1ccccc1,-1,1,1,14,-8
SMILES,pPAFAH FP inh,PAFAH1B2 FP inh,PAFAH1B3 inh,Apaf-1 inh,PAFAH2 FP inh
COc1cccc(CN2CCN(c3nc4nonc4nc3N3CCCCC3)CC2=O)c1,5,1,1,-10,2
N=C1/C(=C/c2ccc(OCc3ccccc3F)cc2)C(=O)N=C2SC(CC(=O)N3CCOCC3)=NN12,12,10,-1,13,5
O=C(OCc1c(-c2ccccc2)ncc2ccccc12)c1ccco1,32*,5,6,10,2
Cc1c(NC(=O)COC(=O)COc2ccc(Nc3ccccc3)cc2)c(=O)n(-c2ccccc2)n1C,25*,-2,-2,10,4
O=C(O)c1ccccc1C(=O)OCc1c(-c2ccccc2)ncc2ccccc12,4,-3,1,1,-7
COC(=O)C1CCN(C(=O)COC(=O)/C=C/c2ccc(O)c(OC)c2)CC1,4,6,-4,-8,-1
O=c1[nH]c(CN2CCN(c3ccc([N+](=O)[O-])cc3)CC2)nc2ccsc12,10,32*,-3,0,-5
CCOc1ccc(NC(=O)CN(C)C(=O)CN2C(=O)NC3(CCCC3)C2=O)cc1OCC,26*,-1,11,1,2
Cc1ccc(NC(=O)CN(C)C(=O)c2ccccc2OCc2c(C)noc2C)cc1,2,4,3,7,-2
N#CCSc1nnc(Nc2ccccc2)s1,3,3,4,-14,-1
Cc1cc2c(NC3CCCCC3)ncnc2s1,.,0,-1,1,-1
CC(Oc1ccccc1)c1ccn[nH]1 (configuration not stated),-4,3,0,6,0
N#Cc1c(N)n(C2OC(CO)C(O)C2O)c2ncnc(N)c12 (configuration not stated),.,1,5,.,6
Brc1ccc(CSc2nnc(-c3ccco3)o2)cc1,4,27*,1,9,-5
N#Cc1ccccc1NC(=O)CSc1nnc(-c2ccc(F)cc2)n1-c1ccccc1,.,26*,0,.,-4
N#Cc1c(Nc2ccccc2)c(C=NCCN2CCOCC2)c[nH]c1=O,29*,3,3,10,0
CC(C)(C)c1cc(=O)[nH]c(SCc2ccccc2)n1,31*,21,1,8,14
Cc1cc(NC(=O)COC(=O)c2ccccc2NCCO)no1,6,7,10,-2,6
COc1ccc(CC(=O)Nc2ccc(S(=O)(=O)N3CCCC3)cc2)c(OC)c1,-4,1,-3,-8,2
Cc1cc(S(=O)(=O)Nc2ccc(C(=O)NCCCN3CCCC3=O)cc2)ccc1F,9,7,-1,3,2
CCOc1ccc(NS(=O)(=O)c2ccc(OC)c(NC(=O)c3ccc4c(c3)OCCO4)c2)cc1,27*,-5,-3,-1,-11
Cc1ccccc1C(=O)N1CCN(c2ccc(NC(=O)CSc3ccc(Cl)cc3)cc2)CC1,18,31*,4,24,-1
Cc1ccc(C(C[N+](=O)[O-])c2c(-c3ccccc3O)[nH][nH]c2=O)cc1 (configuration not stated),3,25*,2,32,11

# Bioassay records (PubChem)
